Measurements: ChEMBL document CHEMBL4138044, “Withaferin A induces cell death and differentiation in multiple myeloma cancer stem cells” (Medchemcomm, 2017)
Calls of active or inactive are those of the source. No cut-off for these calls is given here.

How the values were obtained:
[1] = system: Multiple myeloma cancer stem cell; assay: Antiproliferative activity against human multiple myeloma cancer stem cells after 72 hrs by MTT assay; format: functional, cell-based
Procedure, shortened: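 MM-CSCs plated at 5000 cells/well and allowed to adhere 24 h, then exposed to 0–10 μM WFA for 72 h. MTT added for 2 h. Growth taken as absorbance relative to vehicle-control wells ×100. IC50 fitted from at least five concentrations; mean of three independent experiments ± SEM.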

[2] = Antiproliferative activity against human […] cells after 72 hrs by XTT assay; format: functional, cell-based
Procedure, shortened: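 RPMI 8226 cells in RPMI 1640 with 10% FBS, plated at 15 000 cells/well and treated immediately with 0–10 μM WFA for 72 h. XTT added for 4 h. Growth as absorbance relative to vehicle control ×100. IC50 fitted from at least five concentrations; mean of three independent experiments ± SEM.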

[3] = system: Multiple myeloma cancer stem cell; assay: Cell cycle arrest in human multiple myeloma cancer stem cells assessed as accumulation at G1 phase at 0.62 uM […] by FxCycle violet staining-based flow cytometric method (reference value: 45.1%); format: functional
Procedure, shortened: (§1)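 Cells treated 24 h with vehicle or WFA; MM-CSCs were seeded at 100 000 per well and left to adhere 24 h first, RPMIs seeded at 300 000 per well and treated at once. Floating and adherent cells fixed and permeabilized, adjusted to 10^6 cells/mL in PBS, then stained with FxCycle DNA dye for 30 min at room temperature. Flow cytometry; ≥3 independent experiments, mean ± SEM.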

[4] = system: Multiple myeloma cancer stem cell; assay: Cell cycle arrest in human multiple myeloma cancer stem cells assessed as accumulation at G1 phase at 1.25 uM […] by FxCycle violet staining-based flow cytometric method (reference value: 45.1%); format: functional; procedure, shortened: as §1
[5] = system: Multiple myeloma cancer stem cell; assay: Cell cycle arrest in human multiple myeloma cancer stem cells assessed as accumulation at G1 phase at 2.5 uM […] by FxCycle violet staining-based flow cytometric method (reference value: 45.1%); format: functional; procedure, shortened: as §1
[6] = system: Multiple myeloma cancer stem cell; assay: Cell cycle arrest in human multiple myeloma cancer stem cells assessed as accumulation at G2/M phase at 1.25 uM […] by FxCycle violet staining-based flow cytometric method (reference value: 22.9%); format: functional; procedure, shortened: as §1
[7] = system: Multiple myeloma cancer stem cell; assay: Cell cycle arrest in human multiple myeloma cancer stem cells assessed as accumulation at G2/M phase at 2.5 uM […] by FxCycle violet staining-based flow cytometric method (reference value: 22.9%); format: functional; procedure, shortened: as §1
[8] = Cell cycle arrest in human […] cells assessed as accumulation at sub-G1 phase at 0.62 uM […] by FxCycle violet staining-based flow cytometric method (reference value: 10.8%); format: functional; procedure, shortened: as §1
[9] = Cell cycle arrest in human […] cells assessed as accumulation at sub-G1 phase at 1.25 uM […] by FxCycle violet staining-based flow cytometric method (reference value: 10.8%); format: functional; procedure, shortened: as §1
[10] = Cell cycle arrest in human […] cells assessed as accumulation at sub-G1 phase at 2.5 uM […] by FxCycle violet staining-based flow cytometric method (reference value: 10.8%); format: functional; procedure, shortened: as §1
[11] = Cell cycle arrest in human […] cells assessed as accumulation at G1 phase at 1.25 uM […] by FxCycle violet staining-based flow cytometric method (reference value: 28.2%); format: functional; procedure, shortened: as §1
[12] = Cell cycle arrest in human […] cells assessed as accumulation at G2/M phase at 1.25 uM […] by FxCycle violet staining-based flow cytometric method (reference value: 20.2%); format: functional; procedure, shortened: as §1
Homo sapiens [13] = species on record: Homo sapiens; assay: Cell cycle arrest in human […] cells assessed as accumulation at sub-G1 phase […] by FxCycle violet staining-based flow cytometric method; format: functional; procedure, shortened: as §1
Homo sapiens [14] = species on record: Homo sapiens; assay: Cytotoxicity against human RPMI18226 cells assessed as decrease in cell viability after 24 hrs by calcein AM/ethidium homodimer staining-based flow cytometric method; format: functional
[15] = system: Multiple myeloma cancer stem cell; assay: Cytotoxicity against human multiple myeloma cancer stem cells assessed as decrease in cell viability after 24 hrs by calcein AM/ethidium homodimer staining-based flow cytometric method; format: functional
[16] = system: Multiple myeloma cancer stem cell; assay: Cytotoxicity against human multiple myeloma cancer stem cells assessed as cell viability at 2.5 uM after 24 hrs by calcein AM/ethidium homodimer staining-based flow cytometric method (reference value: 95.7%); format: functional; details: read-out: Activity
[17] = system: Multiple myeloma cancer stem cell; assay: Cytotoxicity against human multiple myeloma cancer stem cells assessed as cell viability at 10 uM after 24 hrs by calcein AM/ethidium homodimer staining-based flow cytometric method (reference value: 95.7%); format: functional; details: read-out: Activity
[18] = system: Multiple myeloma cancer stem cell; assay: Cytotoxicity against human multiple myeloma cancer stem cells assessed as dying cells at 10 uM after 24 hrs by calcein AM/ethidium homodimer staining-based flow cytometric method (reference value: 3.6%); format: functional
[19] = system: Multiple myeloma cancer stem cell; assay: Cytotoxicity against human multiple myeloma cancer stem cells assessed as dead cells at 10 uM after 24 hrs by calcein AM/ethidium homodimer staining-based flow cytometric method (reference value: 0.7%); format: functional
[20] = Cytotoxicity against human RPMI18226 cells assessed as cell viability at 1.25 uM after 24 hrs by calcein AM/ethidium homodimer staining-based flow cytometric method (reference value: 67.7%); format: functional; details: RPMI18226, 24 h, read-out: Activity
[21] = Cytotoxicity against human RPMI18226 cells assessed as cell viability at 10 uM after 24 hrs by calcein AM/ethidium homodimer staining-based flow cytometric method (reference value: 67.7%); format: functional; details: RPMI18226, 24 h, read-out: Activity
Homo sapiens [22] = species on record: Homo sapiens; assay: Cytotoxicity against human RPMI18226 cells assessed as increase in dead cells at 1.25 uM after 24 hrs by calcein AM/ethidium homodimer staining-based flow cytometric method (reference value: 21.4%); format: functional, cell-based
[23] = Cytotoxicity against human RPMI18226 cells assessed as dead cells at 10 uM after 24 hrs by calcein AM/ethidium homodimer staining-based flow cytometric method (reference value: 21.4%); format: functional
[24] = system: Multiple myeloma cancer stem cell; assay: Induction of apoptosis in human multiple myeloma cancer stem cells assessed as decrease in viable cells at 5 uM after 24 hrs by annexin V/propidium iodide staining-based flow cytometric method; format: functional
Procedure, shortened: (§2)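 Annexin V/propidium iodide apoptosis staining after 24 h WFA. MM-CSCs adhered 24 h before treatment; RPMIs treated immediately after seeding at 300 000 per well. Floating and adherent cells washed, adjusted to 10^6 cells/mL, stained 15 min at room temperature, flow cytometry separating viable, early and late apoptotic cells; ≥3 independent experiments, mean ± SEM.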

Homo sapiens [25] = species on record: Homo sapiens; assay: Induction of apoptosis in human […] cells assessed as decrease in viable cells at 1.25 uM after 24 hrs by annexin V/propidium iodide staining-based flow cytometric method; format: functional, cell-based; procedure, shortened: as §2
[26] = system: Multiple myeloma cancer stem cell; assay: Induction of apoptosis in human multiple myeloma cancer stem cells assessed as increase in late apoptotic cells at 5 uM after 24 hrs by annexin V/propidium iodide staining-based flow cytometric method; format: functional; procedure, shortened: as §2
Homo sapiens [27] = species on record: Homo sapiens; assay: Induction of apoptosis in human […] cells assessed as increase in late apoptotic cells at 1.25 uM after 24 hrs by annexin V/propidium iodide staining-based flow cytometric method; format: functional, cell-based; procedure, shortened: as §2
[28] = Cytotoxicity against human CD34-positive hematopoietic stem cells assessed as decrease in cell viability at <5 uM after 24 hrs by calcein AM/ethidium homodimer staining-based flow cytometric method
[29] = Cytotoxicity against human CD34-positive hematopoietic stem cells assessed as decrease in cell viability at 10 uM after 24 hrs by calcein AM/ethidium homodimer staining-based flow cytometric method
[30] = system: Multiple myeloma cancer stem cell; assay: Antimigratory activity in human multiple myeloma cancer stem cells at 0.62 to 1.25 uM after 24 hrs by scratch assay; format: functional, cell-based
Procedure, shortened: (§3)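 MM-CSCs seeded at 100 000 cells per well, grown 24 h to a confluent monolayer, scratched with a pipette tip and imaged at 0 h. Cells then treated with increasing WFA concentrations for 24 h and the same spot re-imaged. Percent unfilled space = scratch width at 24 h / width at 0 h × 100; recovery = 100 − unfilled. 3 independent experiments.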

[31] = system: Multiple myeloma cancer stem cell; assay: Antimigratory activity in human multiple myeloma cancer stem cells at 2.5 uM after 24 hrs by scratch assay; format: functional, cell-based; procedure, shortened: as §3
[32] = system: Multiple myeloma cancer stem cell; assay: Induction of morphological changes in human multiple myeloma cancer stem cells assessed as cell enlargement at 0.62 uM after 24 hrs by phalloidin/DAPI staining-based assay; format: functional
Procedure, shortened: (§4)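 MM-CSCs seeded at 5000 cells/well and allowed to adhere 24 h, then treated with increasing WFA for 24 h. Fixed in 4% paraformaldehyde for 10 min, permeabilized with 0.1% Triton X-100 for 5 min, stained with 5 U/mL phalloidin for 20 min and 1 μg/mL DAPI for 5 min at room temperature. Imaged; cell area and circularity quantified; 3 experiments.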

[33] = system: Multiple myeloma cancer stem cell; assay: Induction of morphological changes in human multiple myeloma cancer stem cells assessed as appearance in circular shape at 0.62 uM after 24 hrs by phalloidin/DAPI staining-based assay; format: functional; procedure, shortened: as §4
[34] = system: Multiple myeloma cancer stem cell; assay: Induction of morphological changes in human multiple myeloma cancer stem cells assessed as appearance of epithelial/lymphoblastic-like morphology at 0.62 uM after 24 hrs by phalloidin/DAPI staining-based assay; format: functional; procedure, shortened: as §4
[35] = system: Multiple myeloma cancer stem cell; assay: Induction of morphological changes in human multiple myeloma cancer stem cells assessed as appearance of larger cytoplasmic area at 1.25 uM after 24 hrs by phalloidin/DAPI staining-based assay; format: functional; procedure, shortened: as §4
[36] = system: Multiple myeloma cancer stem cell; assay: Induction of morphological changes in human multiple myeloma cancer stem cells assessed as appearance in spherical shape at 1.25 uM after 24 hrs by phalloidin/DAPI staining-based assay; format: functional; procedure, shortened: as §4
[37] = system: Multiple myeloma cancer stem cell; assay: Induction of differentiation of human multiple myeloma cancer stem cells assessed as downregulation of MSI2 mRNA expression at 0.31 to 5 uM after 24 hrs by qPCR method; format: functional, cell-based
Procedure, shortened: (§5)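 MM-CSCs treated with vehicle or increasing WFA concentrations for 24 h. Relative mRNA levels of the stemness markers then measured; mean ± SEM of 3 independent experiments, one-way ANOVA with Bonferroni test.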

[38] = system: Multiple myeloma cancer stem cell; assay: Induction of differentiation of human multiple myeloma cancer stem cells assessed as downregulation of CD166 mRNA expression at 0.31 to 5 uM after 24 hrs by qPCR method; format: functional, cell-based; procedure, shortened: as §5
[39] = system: Multiple myeloma cancer stem cell; assay: Induction of differentiation of human multiple myeloma cancer stem cells assessed as downregulation of CD151 mRNA expression at 0.31 to 5 uM after 24 hrs by qPCR method; format: functional, cell-based; procedure, shortened: as §5
[40] = system: Multiple myeloma cancer stem cell; assay: Induction of differentiation of human multiple myeloma cancer stem cells assessed as downregulation of SOX2 mRNA expression at 0.31 to 5 uM after 24 hrs by qPCR method; format: functional, cell-based; procedure, shortened: as §5
[41] = system: Multiple myeloma cancer stem cell; assay: Induction of differentiation of human multiple myeloma cancer stem cells assessed as upregulation of CD44 mRNA expression at 0.31 to 5 uM after 24 hrs by qPCR method; format: functional, cell-based; procedure, shortened: as §5
[42] = system: Multiple myeloma cancer stem cell; assay: Induction of differentiation of human multiple myeloma cancer stem cells assessed as upregulation of Kit mRNA expression at 0.31 to 5 uM after 24 hrs by qPCR method; format: functional, cell-based; procedure, shortened: as §5
RPMI-8226 (Homo sapiens) [43] = assay: Cell cycle arrest in human RPMI-8226 cells assessed as accumulation at S phase at 2.5 uM […] by FxCycle violet staining-based flow cytometric method (reference value: 40.9%)
RPMI-8226 (Homo sapiens) [44] = assay: Cell cycle arrest in human RPMI-8226 cells assessed as accumulation at S phase at 0.62 uM […] by FxCycle violet staining-based flow cytometric method (reference value: 40.9%)
RPMI-8226 (Homo sapiens) [45] = assay: Cell cycle arrest in human RPMI-8226 cells assessed as accumulation at S phase at 1.25 uM […] by FxCycle violet staining-based flow cytometric method (reference value: 40.9%)

C[C@@H]1C[C@H]2[C@@H]3CCC4=CC(=O)C=C[C@]4(C)[C@@]3(F)[C@@H](O)C[C@]2(C)[C@@]1(O)C(=O)CO [DEXAMETHASONE]
IC50 [1]: > 100000 nM
IC50 [2]: 7.8 nM

CC1=C(CO)C(=O)O[C@@H]([C@@H](C)[C@H]2CC[C@H]3[C@@H]4C[C@H]5O[C@]56[C@@H](O)C=CC(=O)[C@]6(C)[C@H]4CC[C@]23C)C1 [WITHAFERIN A]
IC50 [1]: 650 nM
IC50 [2]: 224 nM
Activity [3]: 21.5%
Activity [4]: 15.5%
Activity [5]: 19.5%
Activity [6]: 59.6%
Activity [7]: 61.4%
Activity [8]: 15.6%
Activity [9]: 23.1%
Activity [10]: 21.5%
Activity [11]: 19.1%
Activity [12]: 28.4%
Activity (Homo sapiens [13]): Dose-dependent effect
Activity (Homo sapiens [14]): Dose-dependent effect
Activity [15]: Dose-dependent effect
viability at 2.5 µM [16]: 64.6%
viability at 10 µM [17]: 12.1%
Activity [18]: 31.5%
Activity [19]: 56.4%
viability at 1.25 µM [20]: 32.1%
viability at 10 µM [21]: 8.2%
Activity (Homo sapiens [22]): Active
Activity [23]: 87%
Activity [24]: Active
Activity (Homo sapiens [25]): Active
Activity [26]: Active
Activity (Homo sapiens [27]): Active
Activity [28]: Non-Toxic
Activity [29]: Toxic
Activity [30]: inactive
Activity [31]: Active
Activity [32]: Active
Activity [33]: Active
Activity [34]: Active
Activity [35]: Active
Activity [36]: Active
Activity [37]: Active
Activity [38]: Active
Activity [39]: Active
Activity [40]: Active
Activity [41]: Active
Activity [42]: Active
Activity (RPMI-8226 (Homo sapiens) [43]): 34%
Activity (RPMI-8226 (Homo sapiens) [44]): 31.7%
Activity (RPMI-8226 (Homo sapiens) [45]): 29.4%
